The list is not random: actives were taken first. Their share in the collection is about 2.1%.
FN deposition inh = fibronectin deposition inhibition; inhibition, % at 12.6 µM; AID 743247; AH1F fibroblasts, Alexa488-fibronectin deposition fluorescence, overnight; actives 0.086% (n = 350,000);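 active = mean inhibition across replicates of 30% or more, regardless of how many single replicates reach that level; inconclusive = mean under 30% yet at least half of replicates reach 30%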;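 also: positive control wells lacked labelled fibronectin entirely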
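Material: AH1F fibroblast monolayer depositing Alexa488-labelled fibronectin into matrix / Amount: 10000 AH1F cells per well / Signal: fluorescence 485/525 nm / Medium: DMEM, 2% serum / Compound: single dose, pinned / Incubation: 1 h cell adhesion before compound, then overnight fibronectin incubation / Reagent: Alexa488-FN, 24 nM final / Read-out: inhibition of fibronectin deposition signal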
aSyn 5UTR inh = MLPCN primary screen, SNCA 5' untranslated region; alpha-synuclein 5'UTR reporter, inhibitor activity; inhibition, % (tested at 7.5 µM); actives 0.82% (n = 300,000); in the data active = inhibition above about 60%; inconclusive = no clear call, values can overlap the other calls;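 also: H4 neuroglioblastoma cells stably carrying SNCA 5'UTR luciferase fusion; 0% = DMSO wells and 100% = positive control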
EWS-Fli inh = inhibitors of EWS/Fli oncoprotein transcriptional activity. A673 NR0B1-luciferase reporter, viability-normalised. inhibition, % at 12.6 µM. actives 0.67% (n = 350,000). AID 651661;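 active = mean inhibition of at least 50% after viability correction, with every replicate also passing that limit; inconclusive = mean reaches 50% but only one of two replicates passes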;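 also: firefly luciferase signal divided by Alamar Blue viability fluorescence both relative to DMSO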
Shn3 3UTR inh = reduces Shn3 3'UTR luciferase signal in osteoblasts; Clone20 osteoblast Shn3 3'UTR firefly luciferase, 24 h; inhibition, % at 12.5 µM; actives 0.52% (n = 360,000); AID 588674;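 active = mean inhibition of at least 75% with every replicate also reaching 75%; inconclusive = mean inhibition at least 75% but some replicate below; inactive = mean inhibition below 75%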;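 also: 0% = median of neutral control wells and 100% = pilot-screen positive control compound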
PAX8 reporter = PAX8 transcriptional activity inhibition; RMG-I TPO-luciferase reporter, SteadyGlo, 24 h; inhibition, % at 12.6 µM; actives 1.2% (n = 360,000); AID 652154;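 active = mean replicate inhibition at least 60% with every replicate also reaching 60%; inconclusive = only one of the two criteria is met; inactive = mean below 60% and not all replicates reaching 60%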;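 also: luciferase light reporting Pax8 driven TPO promoter activity; plate controls were median of neutral control wells for no effect and mitoxantrone controls for full effect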
EBV LMP1 NFkB = Epstein-Barr LMP1 NF-kappaB reporter inhibition. AID 504558. LMP1-induced NF-kappaB luciferase reporter cells, luminescence. actives 0.69% (n = 350,000). inhibition, % at 12.5 µM; in the data active = inhibition above about 41%; inconclusive = no clear call, values can overlap the other calls;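 also: 0% = neutral control wells and 100% = reference inhibitor control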
The depositor's hits bear a star; ? = inconclusive; nt = no result shown.

SMILES	FN deposition inh	aSyn 5UTR inh	EWS-Fli inh	Shn3 3UTR inh	PAX8 reporter	EBV LMP1 NFkB
C[C@@H]1CCCCO[C@@H](CN(C)S(=O)(=O)c2cn(C)cn2)[C@H](C)CN([C@@H](C)CO)C(=O)c2cc(NC(=O)c3ccncc3)ccc2O1	nt	nt	1.1	nt	-4.8	nt
COc1cc([C@@H]2c3cc4c(cc3[C@@H](O[C@@H]3O[C@@H]5CO[C@@H](C)O[C@H]5[C@H](O)[C@H]3O)[C@H]3COC(=O)[C@H]23)OCO4)cc(OC)c1O	-2.7	38.7	53.9*	81.3	28.2	69.9*
CCCC(=O)N1CC2(C1)CN(S(C)(=O)=O)[C@H](CO)c1c2c2ccc(OC)cc2n1C	nt	nt	-11.8	nt	17.9	nt
Cc1ccccc1OCCc1c(C)[nH]c(=S)[nH]c1=O	8.5	34.4	54.9*	-14.3	39.4	-7.2
C[C@H]1O[C@H]1P(=O)(O)O	6.1	11.2	-11.8	-41.9	-28.6	0.2
CCOC(=O)CS(=O)(=O)c1nc(-c2ccccc2)cc(C(F)(F)F)n1	nt	-20.5	nt	97.4*	nt	?
c1ccc2nc(-c3nc4ccccc4[nH]3)ccc2c1	nt	74.4*	nt	9.3	nt	-1.6
C[C@H]1CN([C@@H](C)CO)C(=O)Cc2cc(NC(=O)Nc3ccc(C(F)(F)F)cc3)ccc2O[C@H]1CN(C)S(=O)(=O)c1cn(C)cn1	2.0	nt	54.1*	nt	37.7	nt
CCOC(=O)c1cnc(-n2nc(C)cc2C)nc1NCc1ccccc1	4.8	26.6	nt	47.2	12.5	24.9
CCN1[C@@H]2c3ccc(-c4ccncc4)c(=O)n3C[C@H]1[C@H](CO)[C@H]2C(=O)NCc1ccccc1	nt	nt	5.2	nt	-6.2	nt
C[C@@H]1CN([C@H](C)CO)C(=O)c2cc(NC(=O)Nc3ccc(F)cc3)ccc2O[C@@H]1CN(C)C(=O)Nc1cccc2ccccc12	2.5	nt	8.6	nt	70.3*	nt
C[C@H](CO)N1C[C@H](C)[C@H](CN(C)Cc2ccc(C(F)(F)F)cc2)OCCCC[C@H](C)Oc2ccc(NC(=O)c3ccccc3)cc2C1=O	nt	nt	29.1	nt	90.4*	nt
COc1cccc(C(=O)CC(=O)C(=O)Nc2ccc(C)cc2Cl)c1	1.2	-28.5	8.5	3.1	-11.7	46.4*
C[C@H]1CN([C@@H](C)CO)C(=O)c2cc(NC(=O)CCCCCC(=O)Nc3ccccc3N)ccc2O[C@H]1CN(C)Cc1ccc(Cl)c(Cl)c1	nt	nt	17.7	nt	nt	nt
CO[C@@H](CN(C)S(=O)(=O)c1cn(C)cn1)[C@H](C)CN(C(=O)Nc1ccc(F)cc1)[C@@H](C)CO	-1.9	nt	-8.0	nt	nt	nt
COCCn1c(SCc2ccc(C(=O)OC)o2)nnc1-c1c[nH]c2ccccc12	3.1	11.4	0.2	-7.4	-8.9	47.1*
O=C1NC[C@@H](c2ccccc2)OC(=O)[C@@H](Cc2ccc(F)cc2)CC/C=C/C[C@H]1CC(=O)N(CCO)Cc1ccccc1	0.2	nt	18.8	-7.7	33.0	4.4
COC(=O)C[C@@H]1C[C@@H]2c3cc(NC(=O)C4CCC4)ccc3O[C@@H]2[C@@H](CO)O1	-5.8	nt	0.2	nt	-5.7	nt
CCOC(=O)C1(C)CCN1C(=O)c1ccccc1OC(F)(F)F (stereo unspecified)	8.5	nt	-6.3	3.2	-5.5	nt
C[C@@H]1CN([C@@H](C)CO)C(=O)c2cc(-c3cccc(F)c3)cnc2O[C@@H]1CN(C)C(=O)c1ccccn1	nt	nt	-10.2	nt	nt	nt
COc1ccc(S(=O)(=O)N(C)C[C@@H]2Oc3c(NS(=O)(=O)c4ccc(Cl)cc4)cccc3C(=O)N([C@@H](C)CO)C[C@H]2C)cc1	2.2	nt	-2.5	nt	1.6	nt
Cc1nnc(-c2ccccc2)c(=O)n1/N=C/c1c(O)ccc2ccccc12	nt	83.1*	nt	50.5	nt	14.0
O=C(NC1CCCCCC1)C1c2ccccc2C(=O)N1Cc1cccs1 (stereo unspecified)	-2.6	-35.5	-4.9	-8.6	91.3*	-10.4
COc1ccc(/C=C/c2cc(-c3ccc(C)cc3)o[n+]2C)cc1	-5.7	89.2*	nt	82.7*	nt	11.2
COc1cc(C2=NOC(C(=O)NCc3ccc(F)cc3)C2)cc(OC)c1OC (stereo unspecified)	-6.7	77.1*	nt	17.0	nt	16.9
O=C(Nc1ccc(Cl)cc1)N[C@H]1CC[C@@H](CCn2cc(C3(O)CCCC3)nn2)O[C@@H]1CO	nt	nt	0.3	nt	-3.7	nt
Cc1nc(SCc2nc3cc(Cl)c(F)cc3[nH]2)c2oc3ccccc3c2n1	nt	nt	8.7	23.6	87.4*	18.7
CN(C)C(=O)C[C@@H]1C=C[C@@H](NC(=O)C2CCOCC2)[C@@H](CO)O1	-6.9	nt	nt	nt	nt	nt
